Biological target: Glutamate receptor 4 (Homo sapiens, UniProt P48058)
Assay: Tested for potentiation towards human iGluR4 receptor expressed in HEK293 cells
Type: functional, cell-based
Method in brief: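 Human GluR4 flip, stably homomerically expressed in HEK-293 cells. Cells loaded 60 min with 20 µM Fluo3-AM in HEPES buffer (138 mM NaCl, 5 mM CaCl2, 10 mM glucose, pH 7.1-7.3), then washed. Calcium-influx fluorescence read after 100 µM L-glutamate with compound at various concentrations. Responses expressed as % of 100 µM cyclothiazide; EC50 ± SEM calculated.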

Chain of Glutamate receptor 4 (P48058 whole entry): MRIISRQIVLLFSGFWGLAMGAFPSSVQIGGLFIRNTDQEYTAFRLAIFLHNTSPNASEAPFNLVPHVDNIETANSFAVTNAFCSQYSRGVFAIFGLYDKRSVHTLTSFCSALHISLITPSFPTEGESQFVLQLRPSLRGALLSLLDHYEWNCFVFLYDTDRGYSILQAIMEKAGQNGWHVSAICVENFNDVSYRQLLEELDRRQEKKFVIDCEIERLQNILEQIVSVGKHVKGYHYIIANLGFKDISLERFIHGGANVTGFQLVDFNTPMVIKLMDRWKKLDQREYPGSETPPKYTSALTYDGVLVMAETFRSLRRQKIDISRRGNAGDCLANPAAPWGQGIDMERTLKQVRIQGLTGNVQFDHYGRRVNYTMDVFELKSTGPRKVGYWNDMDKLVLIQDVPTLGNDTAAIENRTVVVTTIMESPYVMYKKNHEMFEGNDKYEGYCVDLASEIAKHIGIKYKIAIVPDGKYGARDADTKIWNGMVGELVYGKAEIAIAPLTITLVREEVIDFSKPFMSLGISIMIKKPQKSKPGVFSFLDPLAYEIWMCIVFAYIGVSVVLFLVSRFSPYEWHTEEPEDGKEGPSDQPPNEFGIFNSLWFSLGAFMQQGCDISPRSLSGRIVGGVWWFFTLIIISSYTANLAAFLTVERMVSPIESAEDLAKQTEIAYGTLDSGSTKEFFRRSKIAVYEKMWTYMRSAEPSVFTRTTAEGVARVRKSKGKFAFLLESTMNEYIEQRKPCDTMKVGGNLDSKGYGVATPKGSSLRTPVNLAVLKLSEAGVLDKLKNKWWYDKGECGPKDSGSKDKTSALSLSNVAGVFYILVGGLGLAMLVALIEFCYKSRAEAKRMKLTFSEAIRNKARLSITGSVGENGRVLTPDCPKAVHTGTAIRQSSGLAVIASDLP

| EC50 [µM] | Structure (SMILES) |
| --- | --- |
| 23.8 | CCCS(=O)(=O)NCC(C)c1ccc(-c2ccccc2F)cc1 (centres undefined) |
| 4 | CC(CNS(=O)(=O)N(C)C)c1ccc(-c2ccccc2F)cc1 (centres undefined) |
| > 3 | CC(CNS(=O)(=O)C(C)C)c1ccc(-c2ccc(Cl)cc2)cc1 (centres undefined) |
| > 100 | CCCCS(=O)(=O)NCC(C)c1ccc(-c2ccccc2F)cc1 (centres undefined) |
| > 100 | CC(CNS(=O)(=O)Cc1ccccc1)c1ccc(-c2ccccc2F)cc1 (centres undefined) |
| 1.2 | CC(CNS(=O)(=O)C(C)C)c1ccc(C(C)(C)C)cc1 (centres undefined) |
| > 100 | CC(C)S(=O)(=O)NCC(CCc1ccccc1)c1ccc(C(C)(C)C)cc1 (centres undefined) |
| 32.9 | CC(CNS(=O)(=O)C(F)(F)F)c1ccc(-c2ccccc2F)cc1 (centres undefined) |
| 2 | CCC(CNS(=O)(=O)C(C)C)c1ccc(C(C)(C)C)cc1 (centres undefined) |
| 7.2 | CC(C)S(=O)(=O)NCCc1ccc(-c2ccccc2F)cc1 |
| 27.9 | CCCC(CNS(=O)(=O)C(C)C)c1ccc(C(C)(C)C)cc1 (centres undefined) |
| 1 | CC(CNS(=O)(=O)C(C)C)c1ccc(-c2ccccc2)cc1 (centres undefined) |
| 4.5 | CC(CNS(C)(=O)=O)c1ccc(-c2ccsc2)cc1 (centres undefined) |
| 62.5 | CC(CNS(=O)(=O)c1ccccc1)c1ccc(-c2ccccc2F)cc1 (centres undefined) |
| > 3 | CC(CNS(=O)(=O)C(C)C)c1ccc(-c2ccc(C(F)(F)F)cc2)cc1 (centres undefined) |
| 0.66 | CC(CNS(=O)(=O)C(C)C)c1ccc(-c2ccsc2)cc1 (centres undefined) |
| 5.4 | CCS(=O)(=O)NCC(C)c1ccc(-c2ccccc2F)cc1 (centres undefined) |
| 19.6 | CC(CNS(C)(=O)=O)c1ccc(-c2ccccc2F)cc1 (centres undefined) |
| 12.8 | CC(C)S(=O)(=O)NCCc1ccc(C(C)(C)C)cc1 |
| 4.4 | CC(CNS(=O)(=O)C(C)C)c1ccc(-c2ccccc2F)cc1 (centres undefined) |
| > 100 | CC(C)S(=O)(=O)NCC(Cc1ccccc1)c1ccc(C(C)(C)C)cc1 (centres undefined) |
| 0.27 | Cc1ccc(-c2ccc(C(C)CNS(=O)(=O)C(C)C)cc2)cc1 (centres undefined) |
| 0.25 | CC(CNS(=O)(=O)C(C)C)c1ccc(-c2ccc(C=O)cc2)cc1 (centres undefined) |
| > 1000 | O=C(c1ccc2nccnc2c1)N1CCCCC1 [CX516] |
| 3.8 | NS(=O)(=O)c1cc2c(cc1Cl)NC(C1CC3C=CC1C3)NS2(=O)=O (centres undefined) [CYCLOTHIAZIDE] |

| Structure (SMILES) | EC50 [µM] |
| --- | --- |
| CC(CNS(=O)(=O)C(C)C)c1ccc(-c2ccc(N)cc2)cc1 (centres undefined) | 0.13 |
| CC(CNS(=O)(=O)C(C)C)c1ccc(-c2ccc(C(=O)O)cc2)cc1 (centres undefined) | 1.4 |
| CC(CN)c1ccc(-c2ccccc2F)cc1 (centres undefined) | > 100 |
| CC(CNS(=O)(=O)C(C)C)c1ccc(-c2ccc(C#N)cc2)cc1 (centres undefined) | 0.29 |

— ChEMBL document CHEMBL1133516, “Biarylpropylsulfonamides as novel, potent potentiators of 2-amino-3- (5-methyl-3-hydroxyisoxazol-4-yl)- propanoic acid (AMPA) receptors” (J Med Chem, 2000)
